Columns and labels:
Chikungunya virus = assay: Antiviral activity against Chikungunya virus 899 infected in African green monkey Vero cells assessed as inhibition of virus-induced cell death after 6 to 7 days by MTS assay; assay type: functional, cell-based; conditions: Chikungunya virus, 899, Vero
[1] = test system: Human immunodeficiency virus 1; assay: Antiviral activity against Human immunodeficiency virus 1 3b infected in human MT4 cells assessed as inhibition of virus replication after 5 days by MTT assay; assay type: functional, organism-based; conditions: MT4, 120 h
Summary of the method: (§1)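 MT-4 cells ([…] suspension) infected with HIV-1 IIIB or HIV-2 ROD at 100−300 CCID50, with serial 5-fold compound dilutions in triplicate. Viability read by MTT reduction 5 days after infection. SI = CC50 MT-4/IC50. Median ± median absolute deviation, ≥3 independent assays.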

[2] = Cytotoxicity against human MT4 cells assessed as inhibition of overall cell metabolism after 5 days by MTT assay; assay type: ADME, cell-based
Summary of the method: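 Mock-infected MT-4 cells in triplicate wells with serial 5-fold compound dilutions run alongside the infected series. Viability read by MTT formazan 5 days later; CC50 from the concentration-response. Median ± median absolute deviation, ≥3 independent assays.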

[3] = test system: Human immunodeficiency virus 2; assay: Antiviral activity against Human immunodeficiency virus type 2 ROD infected in human MT4 cells assessed as inhibition of virus replication after 5 days by MTT assay; assay type: functional, organism-based; conditions: Human immunodeficiency virus 2, ISOLATE ROD, MT4, 120 h; summary of the method: as §1
Sindbis virus = assay: Antiviral activity against Sindbis virus HRsp infected in African green monkey Vero cells assessed as inhibition of virus-induced cell death after 6 to 7 days by MTS assay; assay type: functional, organism-based
Semliki Forest virus = assay: Antiviral activity against Semliki forest virus Vietnam infected in African green monkey Vero cells assessed as inhibition of virus-induced cell death after 6 to 7 days by MTS assay; assay type: functional, organism-based
[4] = Cytotoxicity against African green monkey Vero cells assessed as inhibition of overall cell metabolism after 6 to 7 days by MTS assay; assay type: ADME, cell-based; conditions: chlorocebus sabaeus
Summary of the method: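 Uninfected Vero cells (25 000/well) with compound serial dilutions in MEM with 2% FCS, 37 °C, 6−7 days. Readout 5% MTS for 1.5 h, absorbance 498 nm. CC50 is the concentration calculated to inhibit overall cell metabolism by 50%, from dose−response curves. Median ± median absolute deviation, ≥3 independent assays.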

[5] = Selectivity index, ratio of CC50 for human MT4 cells to IC50 for Human immunodeficiency virus type 2 ROD infected in human MT4 cells; assay type: functional; summary of the method: as §1
[6] = Selectivity index, ratio of CC50 for African green monkey Vero cells to EC50 for Sindbis virus HRsp infected in African green monkey Vero cells; assay type: toxicity, cell-based; conditions: read-out: Ratio CC50/EC50
[7] = Selectivity index, ratio of CC50 for African green monkey Vero cells to EC50 for Chikungunya virus 899 infected in African green monkey Vero cells; assay type: toxicity, cell-based; conditions: read-out: Ratio CC50/EC50
[8] = Selectivity index, ratio of CC50 for human MT4 cells to IC50 for Human immunodeficiency virus 1 3b infected in human MT4 cells; assay type: functional; summary of the method: as §1
[9] = test system: Human immunodeficiency virus 1; assay: Antiviral activity against recombinant Human immunodeficiency virus 1 NL4.3 containing Renilla gene infected in CD3/IL2-activated human MT2 cells assessed as inhibition of virus replication pretreated for 2 hrs followed by viral infection for additional 2 hrs measured after 48 hrs by Renilla-luciferase reporter gene assay; assay type: functional, organism-based; conditions: Human immunodeficiency virus 1, NL4.3, MT2
[10] = Cytotoxicity against human MT2 cells assessed as cell viability incubated for 2 weeks with every 48 to 72 hrs of compound washed out measured on day 2, 6, 10, 14 by CellTiter Glo luminescence assay; assay type: cell-based
[11] = Selectivity index, ratio of CC50 for African green monkey Vero cells to EC50 for Semliki forest virus Vietnam infected in African green monkey Vero cells; assay type: toxicity, cell-based; conditions: read-out: Ratio CC50/EC50

## C=C1[C@H](OC(C)=O)[C@H]2[C@@H](OC(C)=O)[C@](C)(O)C[C@]2(OC(C)=O)C(=O)[C@H](C)/C=C/C(C)(C)C(=O)[C@H](OC(C)=O)[C@H]1OC(C)=O
Chikungunya virus
  EC50: > 164 µM

## C=C1[C@H](OC(C)=O)[C@H]2[C@@H](OC(C)=O)[C@](C)(O)C[C@]2(OC(C)=O)C(=O)[C@H](C)/C=C/C(C)(C)C(=O)[C@H](OC(=O)C(C)C)[C@H]1OC(C)=O
[1]
  IC50: > 79 µM
[2]
  CC50 at 120 h: > 32 µM
[3]
  IC50: > 79 µM
Sindbis virus
  EC50: > 157 µM
Semliki Forest virus
  EC50: > 157 µM
[4]
  CC50: > 196 µM
Chikungunya virus
  EC50: > 196 µM

## C=C1[C@H](OC(C)=O)[C@H]2[C@@H](OC(C)=O)[C@](C)(O)C[C@]2(OC(C)=O)C(=O)[C@H](C)/C=C/C(C)(C)C(=O)[C@H](OC(=O)/C(C)=C/C)[C@H]1OC(C)=O
[1]
  IC50: 0.34 µM
[5]
  Ratio CC50/IC50: >751
[2]
  CC50 at 120 h: > 32 µM
[3]
  IC50: 0.043 µM
Sindbis virus
  EC50: 44 µM
Semliki Forest virus
  EC50: > 116 µM
[4]
  CC50: 159 µM
Chikungunya virus
  EC50: 0.76 µM
[6]
  selectivity ratio: 3.6
[7]
  selectivity ratio: 208
[8]
  Ratio CC50/IC50: >96

## C=C1[C@H](OC(C)=O)[C@H]2[C@@H](OC(C)=O)[C@](C)(O)C[C@]2(OC(C)=O)C(=O)[C@H](C)/C=C/C(C)(C)C(=O)[C@H](OC(=O)c2ccccc2)[C@H]1OC(C)=O
[1]
  IC50: > 59 µM
[5]
  Ratio CC50/IC50: >2.8
[2]
  CC50 at 120 h: > 30 µM
[3]
  IC50: 10.9 µM
Sindbis virus
  EC50: > 165 µM
Semliki Forest virus
  EC50: > 165 µM
[4]
  CC50: 125 µM
Chikungunya virus
  EC50: 4.3 µM
[7]
  selectivity ratio: 29

## C=C1[C@H](OC(C)=O)[C@H]2[C@@H](OC(C)=O)[C@](C)(OC(C)=O)C[C@]2(OC(C)=O)C(=O)[C@H](C)/C=C/C(C)(C)C(=O)[C@H](OC(C)=O)[C@H]1OC(C)=O
[1]
  IC50: 37.1 µM
[5]
  Ratio CC50/IC50: >5.5
[2]
  CC50 at 120 h: > 33 µM
[9]
  IC50: 0.002 µM
[3]
  IC50: 5.9 µM
Sindbis virus
  EC50: > 154 µM
Semliki Forest virus
  EC50: > 115 µM
[10]
  CC50 at 336 h: > 100 µM
[4]
  CC50: > 154 µM
Chikungunya virus
  EC50: 60 µM
[7]
  selectivity ratio: > 2.6

## C=C1[C@H](OC(C)=O)[C@H]2[C@@H](OC(C)=O)[C@](C)(OC(C)=O)C[C@]2(OC(C)=O)C(=O)[C@H](C)/C=C/C(C)(C)C(=O)[C@H](OC(=O)/C(C)=C/C)[C@H]1OC(C)=O
[1]
  IC50: 21.5 µM
[5]
  Ratio CC50/IC50: >18
[2]
  CC50 at 120 h: > 35 µM
[3]
  IC50: 2 µM
Sindbis virus
  EC50: > 145 µM
Semliki Forest virus
  EC50: > 145 µM
[4]
  CC50: 145 µM
Chikungunya virus
  EC50: 17.4 µM
[7]
  selectivity ratio: 8.3
[8]
  Ratio CC50/IC50: >1.6

## C=C1[C@H](OC(C)=O)[C@H]2[C@@H](OC(C)=O)[C@](C)(OC(C)=O)C[C@]2(OC(C)=O)C(=O)[C@H](C)/C=C/C(C)(C)C(=O)[C@H](OC(=O)c2ccccc2)[C@H]1OC(C)=O
[1]
  IC50: > 70 µM
[5]
  Ratio CC50/IC50: >1
[2]
  CC50 at 120 h: > 36 µM
[3]
  IC50: 34.7 µM
Sindbis virus
  EC50: > 140 µM
Semliki Forest virus
  EC50: > 140 µM
[4]
  CC50: > 50 µM
Chikungunya virus
  EC50: 17.1 µM
[7]
  selectivity ratio: > 2.9

## C=C1[C@H](OC(C)=O)[C@H]2[C@@H](OC(=O)c3ccccc3)[C@@H](C)C[C@]2(O)[C@H](O)[C@H](C)/C=C/C(C)(C)C(=O)[C@H](OC(C)=O)[C@H]1OC(C)=O
[1]
  IC50: > 38 µM
[5]
  Ratio CC50/IC50: >6
[2]
  CC50 at 120 h: > 31 µM
[3]
  IC50: 5.2 µM
Sindbis virus
  EC50: 30.1 µM
Semliki Forest virus
  EC50: 62 µM
[4]
  CC50: 151 µM
Chikungunya virus
  EC50: 19.5 µM
[6]
  selectivity ratio: 5
[11]
  selectivity ratio: 2.4
[7]
  selectivity ratio: 7.8

## C=C1[C@H](OC(C)=O)[C@H]2[C@@H](OC(=O)c3ccccc3)[C@@H](C)C[C@]2(O)[C@H](O)[C@H](C)/C=C/C(C)(C)C(=O)[C@H](OC(=O)C(C)C)[C@H]1OC(C)=O
[1]
  IC50: > 39 µM
[2]
  CC50 at 120 h: > 16 µM
[3]
  IC50: > 39 µM
Sindbis virus
  EC50: 28.8 µM
Semliki Forest virus
  EC50: 20.5 µM
[4]
  CC50: 60 µM
Chikungunya virus
  EC50: 21 µM
[6]
  selectivity ratio: 2.1
[11]
  selectivity ratio: 2.9
[7]
  selectivity ratio: 2.8

## C=C1[C@H](OC(C)=O)[C@H]2[C@@H](OC(=O)c3ccccc3)[C@@H](C)C[C@]2(O)[C@H](O)[C@H](C)/C=C/C(C)(C)C(=O)[C@H](OC(=O)C(C)CC)[C@H]1OC(C)=O (stereo partly specified)
[1]
  IC50: > 76 µM
[2]
  CC50 at 120 h: > 33 µM
[3]
  IC50: > 76 µM
Sindbis virus
  EC50: 51 µM
Semliki Forest virus
  EC50: 76 µM
[4]
  CC50: > 190 µM
Chikungunya virus
  EC50: 111 µM
[6]
  selectivity ratio: > 3.7
[11]
  selectivity ratio: > 2.5
[7]
  selectivity ratio: > 1.7

## C=C1[C@H](OC(C)=O)[C@H]2[C@@H](OC(=O)c3ccccc3)[C@@H](C)C[C@]2(O)[C@H](OC(C)=O)[C@H](C)/C=C/C(C)(C)C(=O)[C@H](O)[C@H]1OC(C)=O
[1]
  IC50: > 81 µM
[5]
  Ratio CC50/IC50: <0.9
[2]
  CC50 at 120 h: > 31 µM
[3]
  IC50: 32.5 µM
Sindbis virus
  EC50: > 163 µM
Semliki Forest virus
  EC50: > 163 µM
[4]
  CC50: 150 µM
Chikungunya virus
  EC50: 80 µM
[7]
  selectivity ratio: 1.9

## CCN(CC)CCCC(C)Nc1ccnc2cc(Cl)ccc12 (stereo unspecified) [CHLOROQUINE]
Chikungunya virus
  EC50: 10 µM

## O=c1[nH]cnc2c1ncn2[C@H]1CC[C@@H](CO)O1 [DIDANOSINE]
[1]
  IC50: 10.8 µM
[5]
  Ratio CC50/IC50: >5.2
[2]
  CC50 at 120 h: > 50 µM
[3]
  IC50: 9.6 µM
[8]
  Ratio CC50/IC50: >4.6

## Nc1ccn([C@@H]2CS[C@H](CO)O2)c(=O)n1 [LAMIVUDINE]
[5]
  Ratio CC50/IC50: >5.6
[2]
  CC50 at 120 h: > 87 µM
[8]
  Ratio CC50/IC50: >22

## Cc1ccnc2c1NC(=O)c1cccnc1N2C1CC1 [NEVIRAPINE]
[2]
  CC50 at 120 h: > 15 µM
[3]
  IC50: > 15 µM

## Cc1cn([C@H]2C[C@H](N=[N+]=[N-])[C@@H](CO)O2)c(=O)[nH]c1=O [ZIDOVUDINE]
[2]
  CC50 at 120 h: > 25 µM
[3]
  IC50: 0.006 µM

From ChEMBL document CHEMBL3414423, “Jatrophane diterpenes as inhibitors of chikungunya virus replication: structure-activity relationship and discovery of a potent lead” (J Nat Prod, 2014)
